# Experimental data reported in ChEMBL document CHEMBL1123314, “Adriamycin analogues. Preparation and biological evaluation of some N-(trifluoroacetyl)-14-O-[(N-acetylamino)acyl]adriamycin derivatives” (J Med Chem, 1986).
# Tested on: not listed separately
# Assay: % hydrolysis in 60 min
# Settings: not given
row,SMILES,% hydrolysis at 1 h [%]
1,COc1cccc2c1C(=O)c1c(O)c3c(c(O)c1C2=O)C[C@@](O)(C(=O)COC(=O)C1CCCN1C(C)=O)C[C@@H]3OC1CC(NC(=O)C(F)(F)F)C(O)C(C)O1 (some centres undefined),4

# Tested on: not listed separately
# Assay: Half-life time of the compound
# Format: ADME
# Settings: not given
row,SMILES,half-life [min]
1,COc1cccc2c1C(=O)c1c(O)c3c(c(O)c1C2=O)C[C@@](O)(C(=O)COC(=O)C(CCSC)NC(C)=O)C[C@@H]3OC1CC(NC(=O)C(F)(F)F)C(O)C(C)O1 (some centres undefined),38
2,COc1cccc2c1C(=O)c1c(O)c3c(c(O)c1C2=O)C[C@@](O)(C(=O)COC(=O)C(Cc1ccccc1)NC(C)=O)C[C@@H]3OC1CC(NC(=O)C(F)(F)F)C(O)C(C)O1 (some centres undefined),14
3,COc1cccc2c1C(=O)c1c(O)c3c(c(O)c1C2=O)C[C@@](O)(C(=O)COC(=O)CNC(=O)c1ccccc1)C[C@@H]3OC1CC(NC(=O)C(F)(F)F)C(O)C(C)O1 (some centres undefined),3.5
4,COc1cccc2c1C(=O)c1c(O)c3c(c(O)c1C2=O)C[C@@](O)(C(=O)COC(=O)CCC(NC(C)=O)C(N)=O)C[C@@H]3OC1CC(NC(=O)C(F)(F)F)C(O)C(C)O1 (some centres undefined),24
5,COc1cccc2c1C(=O)c1c(O)c3c(c(O)c1C2=O)C[C@@](O)(C(=O)COC(=O)C(CC(C)C)NC(C)=O)C[C@@H]3OC1CC(NC(=O)C(F)(F)F)C(O)C(C)O1 (some centres undefined),65
6,COc1cccc2c1C(=O)c1c(O)c3c(c(O)c1C2=O)C[C@@](O)(C(=O)COC(=O)CCC(NC(C)=O)C(=O)O)C[C@@H]3OC1CC(NC(=O)C(F)(F)F)C(O)C(C)O1 (some centres undefined),16
7,COc1cccc2c1C(=O)c1c(O)c3c(c(O)c1C2=O)C[C@@](O)(C(=O)COC(=O)C(C)NC(C)=O)C[C@@H]3OC1CC(NC(=O)C(F)(F)F)C(O)C(C)O1 (some centres undefined),18
8,COc1cccc2c1C(=O)c1c(O)c3c(c(O)c1C2=O)C[C@@](O)(C(=O)COC(=O)CNC(C)=O)C[C@@H]3OC1CC(NC(=O)C(F)(F)F)C(O)C(C)O1 (some centres undefined),10
9,COc1cccc2c1C(=O)c1c(O)c3c(c(O)c1C2=O)C[C@@](O)(C(=O)COC(=O)CC(NC(C)=O)C(=O)O)C[C@@H]3OC1CC(NC(=O)C(F)(F)F)C(O)C(C)O1 (some centres undefined),18

# Tested on: not listed separately
# Assay: % hydrolysis in 60 min
# Settings: not given
# Remark: another data set of the same source
row,SMILES,% hydrolysis at 1 h [%]
1,COc1cccc2c1C(=O)c1c(O)c3c(c(O)c1C2=O)C[C@@](O)(C(=O)COC(=O)C(NC(C)=O)C(C)C)C[C@@H]3OC1CC(NC(=O)C(F)(F)F)C(O)C(C)O1 (some centres undefined),8

# Tested on: CCRF-CEM
# Assay: In vitro antitumor activity in CCRF-CEM culture of human leukemic lymphocytes
# Format: functional
# Settings: read-out: ID50 (the source's name)
# How it was run: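 CCRF-CEM human leukemic lymphoblasts were grown in suspension in Eagle's MEM with 10% fetal bovine serum and exposed to drug continuously for 48 h. ID50 is the concentration giving 50% reduction in growth relative to untreated control cultures.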
row,SMILES,IC50 [nM]
1,COc1cccc2c1C(=O)c1c(O)c3c(c(O)c1C2=O)C[C@@](O)(C(=O)CO)C[C@@H]3O[C@H]1C[C@H](N)[C@H](O)[C@H](C)O1 [DOXORUBICIN],30
2,COc1cccc2c1C(=O)c1c(O)c3c(c(O)c1C2=O)C[C@@](O)(C(=O)COC(=O)C(CCSC)NC(C)=O)C[C@@H]3OC1CC(NC(=O)C(F)(F)F)C(O)C(C)O1 (some centres undefined),830
3,COc1cccc2c1C(=O)c1c(O)c3c(c(O)c1C2=O)C[C@@](O)(C(=O)COC(=O)C1CCCN1C(C)=O)C[C@@H]3OC1CC(NC(=O)C(F)(F)F)C(O)C(C)O1 (some centres undefined),300
4,COc1cccc2c1C(=O)c1c(O)c3c(c(O)c1C2=O)C[C@@](O)(C(=O)COC(=O)C(Cc1ccccc1)NC(C)=O)C[C@@H]3OC1CC(NC(=O)C(F)(F)F)C(O)C(C)O1 (some centres undefined),90
5,COc1cccc2c1C(=O)c1c(O)c3c(c(O)c1C2=O)C[C@@](O)(C(=O)COC(=O)CNC(=O)c1ccccc1)C[C@@H]3OC1CC(NC(=O)C(F)(F)F)C(O)C(C)O1 (some centres undefined),120
6,COc1cccc2c1C(=O)c1c(O)c3c(c(O)c1C2=O)C[C@@](O)(C(=O)COC(=O)C(NC(C)=O)C(C)C)C[C@@H]3OC1CC(NC(=O)C(F)(F)F)C(O)C(C)O1 (some centres undefined),140
7,CCCCC(=O)OCC(=O)[C@]1(O)Cc2c(O)c3c(c(O)c2[C@@H](OC2CC(NC(=O)C(F)(F)F)C(O)C(C)O2)C1)C(=O)c1c(OC)cccc1C3=O (some centres undefined),230
8,COc1cccc2c1C(=O)c1c(O)c3c(c(O)c1C2=O)C[C@@](O)(C(=O)COC(=O)CCC(NC(C)=O)C(N)=O)C[C@@H]3OC1CC(NC(=O)C(F)(F)F)C(O)C(C)O1 (some centres undefined),120
9,COc1cccc2c1C(=O)c1c(O)c3c(c(O)c1C2=O)C[C@@](O)(C(=O)COC(=O)C(CC(C)C)NC(C)=O)C[C@@H]3OC1CC(NC(=O)C(F)(F)F)C(O)C(C)O1 (some centres undefined),150
10,COc1cccc2c1C(=O)c1c(O)c3c(c(O)c1C2=O)C[C@@](O)(C(=O)COC(=O)CCC(NC(C)=O)C(=O)O)C[C@@H]3OC1CC(NC(=O)C(F)(F)F)C(O)C(C)O1 (some centres undefined),160
11,COc1cccc2c1C(=O)c1c(O)c3c(c(O)c1C2=O)C[C@@](O)(C(=O)COC(=O)C(C)NC(C)=O)C[C@@H]3OC1CC(NC(=O)C(F)(F)F)C(O)C(C)O1 (some centres undefined),150
12,COc1cccc2c1C(=O)c1c(O)c3c(c(O)c1C2=O)C[C@@](O)(C(=O)COC(=O)CNC(C)=O)C[C@@H]3OC1CC(NC(=O)C(F)(F)F)C(O)C(C)O1 (some centres undefined),140
13,COc1cccc2c1C(=O)c1c(O)c3c(c(O)c1C2=O)C[C@@](O)(C(=O)COC(=O)CC(NC(C)=O)C(=O)O)C[C@@H]3OC1CC(NC(=O)C(F)(F)F)C(O)C(C)O1 (some centres undefined),1000

# Tested on: Mus musculus
# Assay: Compound was evaluated in vivo for antileukemic activity in B6D2F1 male mice
# Format: functional
# Settings: not given
# How it was run: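 P388 leukemia model, run essentially per NCI standard protocols: 10⁶ tumor cells injected ip into B6D2F1 male mice on day 0. Drug given ip once daily for 4 days starting day 1; highest dose tested 50 mg/kg per day. Read-out is percent increase in life span (ILS) versus untreated controls, with long-term survivors (>40 days) noted.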
row,SMILES,ILS [%]
1,COc1cccc2c1C(=O)c1c(O)c3c(c(O)c1C2=O)C[C@@](O)(C(=O)CO)C[C@@H]3O[C@H]1C[C@H](N)[C@H](O)[C@H](C)O1 [DOXORUBICIN],145
2,COc1cccc2c1C(=O)c1c(O)c3c(c(O)c1C2=O)C[C@@](O)(C(=O)COC(=O)C(CCSC)NC(C)=O)C[C@@H]3OC1CC(NC(=O)C(F)(F)F)C(O)C(C)O1 (some centres undefined),136
3,COc1cccc2c1C(=O)c1c(O)c3c(c(O)c1C2=O)C[C@@](O)(C(=O)COC(=O)C(Cc1ccccc1)NC(C)=O)C[C@@H]3OC1CC(NC(=O)C(F)(F)F)C(O)C(C)O1 (some centres undefined),173
4,COc1cccc2c1C(=O)c1c(O)c3c(c(O)c1C2=O)C[C@@](O)(C(=O)COC(=O)C(C)NC(C)=O)C[C@@H]3OC1CC(NC(=O)C(F)(F)F)C(O)C(C)O1 (some centres undefined),163
5,COc1cccc2c1C(=O)c1c(O)c3c(c(O)c1C2=O)C[C@@](O)(C(=O)COC(=O)CNC(C)=O)C[C@@H]3OC1CC(NC(=O)C(F)(F)F)C(O)C(C)O1 (some centres undefined),105
